Measured values of several laboratories.
Target: Serine/threonine-protein kinase WNK2 (WNK2, Homo sapiens, UniProt Q9Y3S1)

SMILES | observed | mode | method | tested at | measurement | value
COc1cc(Cl)c(C(=O)N[C@@H](CN[C@H]2CC[C@@H](N)CC2)Cc2ccc(C#N)cc2)cc1-c1ccc(CN[C@H](C)c2ccc(C)cc2)o1 | enzyme activity | inhibitor |  | 1 µM | remaining activity | 101%
CN1CC(Oc2cnc(C#N)cc2-c2ccn3nc(NC(=O)C4CC4)cc3c2)C1 | enzyme activity | inhibitor |  | 1 µM | inhibition | 8%
O=C(Nc1cnn(-c2csc(C(=O)NC3COC3)c2)c1)Nc1ccccc1Cl | enzyme activity | inhibitor |  | 5 µM | remaining activity | 96.3%
Cc1cc(NC(=O)c2cccc3cc(-c4cccc5[nH]nc(N)c45)ccc23)ccc1F | enzyme activity | inhibitor |  | 0.1 µM | activity vs control | 98%
CCN(CC)c1ccc(C2=NNC(=O)CC2C)cc1[N+](=O)[O-] (stereo not shown) | enzyme activity | inhibitor |  | 10 µM | remaining activity | 104%
CCN(CC)CCNC(=O)c1c(C)[nH]c(/C=C2\C(=O)Nc3ccc(F)cc32)c1C | enzyme activity | inhibitor |  | 10 µM | inhibition | 23%
O=C(O)[C@@H]1[C@@H](Cn2nnc3ccccc3c2=O)CC[C@H]1C(=O)c1ccc(OCCC2CCOCC2)cc1 | cell-free assay |  | competition with immobilised ligand | 1 µM | remaining binding | 82%
Nc1ncnc2occ(-c3ccc(NC(=O)Nc4cc(C(F)(F)F)ccc4F)cc3)c12 | cell-free assay | inhibitor |  | 20 µM | remaining signal | 65%
CN(CCCC(F)(F)F)c1nccc(-c2cnn3ncccc23)n1 | binding |  |  | 1 µM | remaining binding | 100%
CN([C@@H]1CCc2c(CC(=O)O)c3ccccc3n2C1)S(=O)(=O)c1ccc(F)cc1 | cell-free assay |  | competition with immobilised ligand | 1 µM | remaining binding | 92%
Cc1ccc(Nc2nccc(N(C)c3ccc4c(C)n(C)nc4c3)n2)cc1S(N)(=O)=O | enzyme activity | inhibitor |  | 10 µM | inhibition | 26%
O=C1Nc2ccc(Cl)cc2C1=Cc1cc(Cl)c(O)c(Cl)c1 | cell-free assay |  |  | 0.5 µM | remaining signal | 115%
CNC(=O)Nc1ccc2c(c1)[C@@]1(CC2)OC(=O)N(CC(=O)N(Cc2ccc(F)cc2)[C@@H](C)C(F)(F)F)C1=O | cell-free assay |  | competition with immobilised ligand | 1 µM | remaining binding | 59%
CC(C)(C)c1nc2c(s1)c1nc(N)ncc1c1ccc(NS(=O)(=O)c3c(F)cccc3F)c(F)c12 | enzyme activity | inhibitor | radiometric | 1 µM | remaining activity | 101%
O=C(Nc1cnn(-c2csc(C(=O)NC3COC3)c2)c1)Nc1c(F)cccc1Cl | enzyme activity | inhibitor |  | 5 µM | remaining activity | 91.9%
Nc1cnc(N2CCc3cc(S(=O)(=O)Nc4c(F)cc(Cl)cc4F)cc(N4CCCC4=O)c32)nc1 | cell-free assay |  | competition with immobilised ligand | 1 µM | remaining binding | 100%
CNC(=O)c1cc(Oc2ccc(NC(=O)Nc3ccc(Cl)c(C(F)(F)F)c3)cc2)ccn1 | enzyme activity | inhibitor |  | 10 µM | inhibition | 13%
CO[C@@H](C)c1c(Nc2ccc([C@@H](N(C)C(=O)C3CCS(=O)(=O)CC3)C(F)(F)F)cc2)cnc2cc(Cl)nn12 | cell-free assay |  | competition with immobilised ligand | 1 µM | remaining binding | 100%
N#CCCc1ccc2c(c1)-c1[nH]c3ccc([N+](=O)[O-])cc3c1CC(=O)N2 | cell-free assay |  |  | 0.5 µM | remaining signal | 112%
